Screening results as filed in PubChem.
An excerpt weighted towards active compounds, which were near 2.9% of everything screened.
SIRT5 block = sirtuin-5 (human) deacylase inhibition; AID 652115; 1.1% of 330,000 active; inhibition, % at 15 µM; Purified SirT5, succinyl-peptide AMC, trypsin-coupled fluorescence; Q9NXA8; in the data active = inhibition above about 15%; inconclusive = no clear call, values can overlap the other calls
DENV2 CPE rescue = inhibitors of DENV2 cytopathic effect. CPE inhibition, % at 9.99 µM. 1.7% of 350,000 active. DENV2-infected cells, cytopathic effect rescue, plate reader. AID 651640; in the data active = CPE inhibition above about 20%, passing the limit was not always enough; inconclusive = no clear call, values can overlap the other calls; tested in BHK-21 cells;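 note: 0% = median of neutral control wells and 100% = median of positive control wells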
E-sel inducer = E-selectin induction on HUVECs. P16581. HUVEC E-selectin immunofluorescence imaging; normalized: neutral wells 0, TNF-alpha wells 100. activation, % at 7.58 µM. 0.37% of 260,000 active. AID 686992;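 active = mean E-selectin-positive cell signal at least 10% of the positive control, reached in at least 60% of replicates, without over 20% cell loss; inconclusive = no rule given, readout overlaps actives, possibly toxicity-flagged; inactive = the rest, including those meeting only one limit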
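Assay system: HUVEC, human umbilical vein endothelial cells / Amount: 3,000 HUVEC/well / Controls: TNF-alpha positive control, DMSO neutral control / Compound dosing: single concentration / Medium: EGM-2 over gelatin coat / Evaluation: percent E-selectin-positive cells / Signal: immunofluorescence imaging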
The depositor's hits bear a star; ? = inconclusive; nt = no result given.

SMILES	SIRT5 block	DENV2 CPE rescue	E-sel inducer
Cc1ccc(S(=O)(=O)N(C)C[C@@H]2Oc3ncc(/C=C/c4ccccc4)cc3C(=O)N([C@H](C)CO)C[C@@H]2C)cc1	0	23*	0
O=C1CN(S(=O)(=O)Cc2ccccc2)C[C@H]2[C@H](c3ccc(C#CCC4CCCC4)cc3)[C@@H](CO)N12	9	-2	-1
Cc1nnsc1C(=O)N/N=C/c1ccc(OC(F)(F)F)cc1	-5	0	1
COCCCNC(=O)c1c[nH]c2ccc(S(=O)(=O)N(C)c3ccccc3C)cc2c1=O	0	-4	0
COc1ccc(S(=O)(=O)N(C)C[C@H]2Oc3ccc(NC(=O)c4ccncc4)cc3C(=O)N([C@H](C)CO)C[C@@H]2C)cc1	4	?	54*
Cc1cccc(-c2ccc([C@@H]3[C@@H](CO)N4CCCCN(S(=O)(=O)c5ccccc5F)C[C@H]34)cc2)c1	21*	-26	1
CCN(CC(=O)Nc1c(F)cccc1F)C(=O)c1nc2nccc(C)n2n1	-3	-4	nt
Cc1noc(C)c1NC(=O)Nc1ccc2c(c1)C(=O)N([C@@H](C)CO)C[C@H](C)[C@H](CN(C)Cc1ccc(C(=O)Nc3ccccc3N)cc1)O2	1	4	nt
O=C(C1CCOCC1)N1C[C@@H]2[C@H](c3ccccc31)[C@@H](CO)N2Cc1ccccc1F	4	-9	0
CCCNC(=O)N1CC2(C1)[C@H](c1ccccc1)[C@H](CO)N2C(=O)C1CC1	24*	-10	0
CCOc1ncccc1C(=O)Nc1ccc(S(=O)(=O)Nc2nccs2)cc1	1	7	1
C[C@H](NC(=O)[C@@H]1[C@@H](CO)[C@@H]2Cn3c(cccc3=O)[C@H]1N2Cc1cccnc1)c1ccccc1	-1	-5	-2
COCCn1c(SCCOc2ccccc2)nc2ccccc2c1=O	-1	-5	-1
Cc1ccccc1CCNC(=O)C1CCC(=O)N(C2CCCCCC2)C1 (stereo not drawn)	2	8	nt
CC(C)NC(=O)Nc1cccc2c1O[C@H](CN(C)Cc1ccncc1)[C@@H](C)CN([C@H](C)CO)C2=O	-1	-6	81*
CN1CCN(/N=C/c2nc(-c3ccc(Cl)cc3)n3ccccc23)CC1	2	-4	3
COCCCn1cc(CN2CC(N3CCN(C)CC3)CS2(=O)=O)nn1 (stereo not drawn)	0	2	4
C/C=C/c1ccc2c(c1)O[C@H](CN(C)C(=O)c1cccnc1)[C@H](C)CN([C@H](C)CO)S2(=O)=O	-2	4	0
CC(C)CC#Cc1ccc2c(c1)O[C@H](CN(C)C(=O)NC1CCCC1)[C@H](C)CN([C@H](C)CO)S2(=O)=O	13*	-7	0
COC(=O)[C@@]12C[C@@H](CC(=O)NCc3ccccc3)C(=O)N(Cc3ccco3)C1=CCC(C)(C)C2	-2	6	1
Cc1cc([N+](=O)[O-])ccc1NC(=O)CCC(=O)N1CCCCC1	3	-5	-1
Cc1ccc(S(=O)(=O)Nc2ccc3c(c2)C(=O)N([C@@H](C)CO)C[C@H](C)[C@@H](CN(C)S(=O)(=O)c2c(C)noc2C)OCCCC[C@@H](C)O3)cc1	2	-11	nt
CCN(CC)c1ccc(S(=O)(=O)N2CCOCC2)cc1NC(=O)COC(=O)c1cccnc1SC	0	-1	0
C[C@H](CO)N1C[C@H](C)[C@@H](CN(C)C(=O)c2cnccn2)Oc2ncc(C#CCC3CCCC3)cc2C1=O	10	36*	0
Cc1ccc(NC(=S)N(C)C(c2ccccc2)c2ccccc2)cc1C	-2	-5	0
SMILES	SIRT5 block	DENV2 CPE rescue	E-sel inducer
COc1ccccc1CN1CC(C(=O)N(C)Cc2nc(C)cs2)CCC1=O (stereo not drawn)	-4	-9	0
COc1ccc(NC(=O)C(C2CC2)n2c(=O)c(-c3cc4ccccc4[nH]3)nc3ccccc32)cc1 (stereo not drawn)	0	1	0
O=C(C[C@@H]1CC[C@@H]2[C@H](COC[C@H](O)CN2C(=O)c2ccccc2)O1)Nc1ccc(-c2ccccc2)cc1	3	44*	0
CCCn1c(NCc2ccc3c(c2)OCO3)nc2ccccc21	0	5	nt
C[C@@H]1CN([C@@H](C)CO)C(=O)c2cc(NC(=O)NC3CCCCC3)ccc2O[C@@H](C)CCCCO[C@@H]1CN(C)Cc1ccc2c(c1)OCO2	5	7	0
CN(C)C(=O)C[C@@H]1C=C[C@H](NC(=O)NC2CCCCC2)[C@@H](CO)O1	2	5	7
O=C(O)[C@H]1Cc2ccccc2CN1S(=O)(=O)c1ccc(F)cc1	-5	4	1
C[C@H]1CN([C@@H](C)CO)C(=O)c2cc(NS(=O)(=O)c3cccs3)ccc2O[C@@H]1CN(C)C(=O)Nc1ccc2c(c1)OCO2	0	17	1
C[C@H](CO)N1C[C@H](C)[C@H](CN(C)S(=O)(=O)c2ccc(-n3cccn3)cc2)OCc2cnnn2CCCC1=O	-2	?	0
CC(C)C(=O)Nc1ccc2c(c1)C(=O)N(C)[C@@H]1CC[C@@H](CC(=O)NCc3ccccc3)O[C@@H]1CO2	7	7	0
C[C@H](NC(=O)C[C@@H]1C[C@H]2c3cc(NC(=O)NC4CCCC4)ccc3O[C@H]2[C@H](CO)O1)c1ccccc1	-2	27*	0
